Experimental data published in ChEMBL document CHEMBL4177761, “Highlights of the Structure-Activity Relationships of Benzimidazole Linked Pyrrolidines Leading to the Discovery of the Hepatitis C Virus NS5A Inhibitor Pibrentasvir (ABT-530)” (J Med Chem, 2018).
Positions count from the first letter of the chain named.

Key:
[1] = molecular target: T1, Nonstructural protein 5A (Hepatitis C virus) (UniProt Q5L478); test: Inhibition of NS5A Q30E mutant in HuH7 cell infected HCV genotype 1a H77 assessed as decrease in viral replication after 4 days by luciferase reporter gene assay relative to wild type protein; conditions: Hepatitis C virus (isolate H77)
T1 sequence (whole entry): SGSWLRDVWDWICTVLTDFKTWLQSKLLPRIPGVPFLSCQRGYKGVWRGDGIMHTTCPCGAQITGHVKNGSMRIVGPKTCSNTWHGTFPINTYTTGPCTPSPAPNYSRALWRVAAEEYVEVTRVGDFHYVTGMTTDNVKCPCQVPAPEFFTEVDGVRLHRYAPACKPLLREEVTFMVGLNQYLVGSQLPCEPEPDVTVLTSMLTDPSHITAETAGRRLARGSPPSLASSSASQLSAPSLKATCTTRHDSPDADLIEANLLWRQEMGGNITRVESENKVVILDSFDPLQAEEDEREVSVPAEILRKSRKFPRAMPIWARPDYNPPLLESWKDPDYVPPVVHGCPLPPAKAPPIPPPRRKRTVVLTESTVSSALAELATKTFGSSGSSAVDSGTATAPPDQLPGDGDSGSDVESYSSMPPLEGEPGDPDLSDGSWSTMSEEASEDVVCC
Outline: (§1)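 Stable subgenomic luciferase replicons in Huh-7 cells: genotype 1a-H77 carrying NS5A substitutions M28T, Q30E, Q30R, Y93C, Y93H or Y93N, tested alongside the wild-type replicon. Cells are incubated 4 days with compound in DMEM with 5% FBS. Luciferase read-out, EC50 by 4-parameter logistic fit, and fold change versus wild type.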

[2] = Drug level in dog at 2.5 mg/kg, po at 24 hrs by LC-MS method; type: ADME, organism-based, Canis lupus familiaris; conditions: in vivo, read-out: Drug uptake
Outline: (§2)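 Single dose in dog or monkey, 1 mg/kg IV or 2.5 mg/kg PO. Plasma drug measured by LC-MS after acetonitrile protein precipitation with an internal standard. Quantified by linear regression of parent/internal-standard peak-area ratio against spiked standards.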

[3] = AUClast in mouse at 3 mg/kg, iv by LC-MS method; type: ADME, organism-based; set-up: dose 3 mg/kg, route intravenous, time 0 - last; conditions: in vivo
Outline: (§3)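 Single dose, 3 mg/kg, in mouse or rat. IV vehicle: DMSO:Tween 80:PEG-400:D5W 2:5:20:73 (v/v). PO vehicle: Phosol 53 MCT:PEG-400:Poloxamer 124:Cremophor RH40 40:20:20:20 (w/w). Acetonitrile protein precipitation, then LC-MS/MS in negative-ion MRM against an internal standard; LOQ ~20 ng/mL.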

[4] = Cmax in monkey at 2.5 mg/kg, po by LC-MS method; type: ADME, organism-based, Macaca mulatta; set-up: dose 2.5 mg/kg, route oral; conditions: rhesus monkey, in vivo; outline: as §2
[5] = Tmax in mouse at 3 mg/kg, po by LC-MS method; type: ADME, organism-based; conditions: in vivo
[6] = AUClast in dog at 2.5 mg/kg, po by LC-MS method; type: ADME, organism-based, Canis lupus familiaris; set-up: dose 2.5 mg/kg, route oral, time 0 - last; conditions: in vivo; outline: as §2
[7] = molecular target: T1, Nonstructural protein 5A (Hepatitis C virus); test: Inhibition of NS5A Q30R mutant in HuH7 cell infected HCV genotype 1a H77 assessed as decrease in viral replication after 4 days by luciferase reporter gene assay relative to wild type protein; conditions: Hepatitis C virus (isolate H77); outline: as §1
[8] = Half life in rat at 3 mg/kg, po by LC-MS method; type: ADME, organism-based; conditions: in vivo; outline: as §3
[9] = Tmax in rat at 3 mg/kg, po by LC-MS method; type: ADME, organism-based; conditions: in vivo
Outline: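 Single 3 mg/kg oral dose in rat, formulated in 40:20:20:20 (w/w) Phosol 53 MCT:PEG-400:Poloxamer 124:Cremophor RH40. Heparinized plasma drawn at 0.25, 0.5, 1, 2, 4, 6, 9, 12 and 24 h. Acetonitrile protein precipitation, then LC-MS in negative-ion MRM mode. Levels read from peak-area ratio to internal standard against spiked standards by linear regression; LOQ ~20 ng/mL.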

[10] = Half life in monkey at 2.5 mg/kg, po by LC-MS method; type: ADME, organism-based, Macaca mulatta; conditions: rhesus monkey, in vivo; outline: as §2
[11] = Plasma clearance in monkey at 1 mg/kg, iv by LC-MS method; type: ADME, organism-based, Macaca mulatta; conditions: rhesus monkey; outline: as §2
[12] = molecular target: T1, Nonstructural protein 5A (Hepatitis C virus); test: Inhibition of NS5A M28T mutant in HuH7 cell infected HCV genotype 1a H77 assessed as decrease in viral replication after 4 days by luciferase reporter gene assay relative to wild type protein; conditions: Hepatitis C virus (isolate H77); outline: as §1
[13] = Oral bioavailability in mouse at 3 mg/kg by LC-MS method; type: ADME, organism-based; conditions: in vivo; outline: as §3
[14] = test system: T2, Nonstructural protein 5A (Hepatitis C virus), Q5L478 [Y93C]; test: Inhibition of NS5A Y93C mutant in HuH7 cell infected HCV genotype 1a H77 assessed as decrease in viral replication after 4 days by luciferase reporter gene assay relative to wild type protein; conditions: Hepatitis C virus (isolate H77); outline: as §1
T2 sequence (whole entry): T1 sequence (whole entry) with Y93C

[15] = Drug level in monkey at 2.5 mg/kg, po at 24 hrs by LC-MS method; type: ADME, organism-based, Macaca mulatta; conditions: rhesus monkey, in vivo, read-out: Drug uptake; outline: as §2
[16] = Oral bioavailability in monkey at 2.5 mg/kg by LC-MS method; type: ADME, organism-based, Macaca mulatta; conditions: rhesus monkey, in vivo; outline: as §2
[17] = Tmax in dog at 2.5 mg/kg, po by LC-MS method; type: ADME, organism-based, Canis lupus familiaris; conditions: in vivo; outline: as §2
[18] = Half life in rat at 3 mg/kg, iv by LC-MS method; type: ADME, organism-based; conditions: in vivo; outline: as §3
[19] = Drug level in rat at 3 mg/kg, po at 24 hrs by LC-MS method; type: ADME, organism-based; conditions: in vivo, read-out: Drug uptake; outline: as §3
[20] = Cmax in rat at 3 mg/kg, po by LC-MS method; type: ADME, organism-based; set-up: dose 3 mg/kg, route oral; conditions: in vivo; outline: as §3
[21] = Oral bioavailability in rat at 3 mg/kg by LC-MS method; type: ADME, organism-based; conditions: in vivo; outline: as §3
[22] = Apparent volume of distribution in dog at 1 mg/kg, iv by LC-MS method; type: ADME, organism-based, Canis lupus familiaris; conditions: in vivo, read-out: Vc; outline: as §2
[23] = Half life in monkey at 1 mg/kg, iv by LC-MS method; type: ADME, organism-based, Macaca mulatta; conditions: rhesus monkey, in vivo; outline: as §2
[24] = Half life in dog at 1 mg/kg, iv by LC-MS method; type: ADME, organism-based, Canis lupus familiaris; conditions: in vivo; outline: as §2
[25] = Oral bioavailability in dog at 2.5 mg/kg by LC-MS method; type: ADME, organism-based, Canis lupus familiaris; conditions: in vivo; outline: as §2
[26] = Half life in mouse at 3 mg/kg, iv by LC-MS method; type: ADME, organism-based; conditions: in vivo; outline: as §3
[27] = Cmax in mouse at 3 mg/kg, po by LC-MS method; type: ADME, organism-based; set-up: dose 3 mg/kg, route oral; conditions: in vivo; outline: as §3
[28] = Tmax in monkey at 2.5 mg/kg, po by LC-MS method; type: ADME, organism-based, Macaca mulatta; conditions: rhesus monkey, in vivo; outline: as §2
[29] = AUClast in dog at 1 mg/kg, iv by LC-MS method; type: ADME, organism-based, Canis lupus familiaris; set-up: dose 1 mg/kg, route intravenous, time 0 - last; conditions: in vivo; outline: as §2

SMILES: COC(=O)N[C@H](C(=O)N1CCC[C@H]1c1nc2cc([C@H]3CC[C@H](c4cc5nc([C@@H]6CCCN6C(=O)[C@@H](NC(=O)OC)[C@@H](C)OC)[nH]c5cc4F)N3c3cc(F)c(N4CCC(c5ccc(F)cc5)CC4)c(F)c3)c(F)cc2[nH]1)[C@@H](C)OC [PIBRENTASVIR]
- fold change (FC) [1]: 2.4
- concentration at 24 h [2]: 82 nM
- AUC(0-t) [3]: 252000 ng·h/mL
- Cmax [4]: 260 nM
- Tmax [5]: 11 h
- AUC(0-t) [6]: 5990 ng·h/mL
- fold change (FC) [7]: 1.7
- half-life [8]: 7 h
- Tmax [9]: 5.3 h
- half-life [10]: 5.69 h
- clearance [11]: 2.5 mL/min/kg
- fold change (FC) [12]: 2.1
- bioavailability [13]: 7.9%
- fold change (FC) [14]: 1.7
- concentration at 24 h [15]: 17 nM
- bioavailability [16]: 14.1%
- Tmax [17]: 3.67 h
- half-life [18]: 6.2 h
- concentration at 24 h [19]: 41 nM
- Cmax [20]: 250 nM
- bioavailability [21]: 9.9%
- Vd [22]: 0.1 L/kg
- half-life [23]: 8.3 h
- half-life [24]: 7.1 h
- bioavailability [25]: 29.8%
- half-life [26]: 2 h
- Cmax [27]: 1140 nM
- Tmax [28]: 4 h
- AUC(0-t) [29]: 10600 ng·h/mL
